The results in this text go back to ChEMBL document CHEMBL3526062, “Role of human UDP-glucuronosyltransferases in the biotransformation of the triazoloacridinone and imidazoacridinone antitumor agents C-1305 and C-1311: highly selective substrates for UGT1A10” (Drug Metab Dispos, 2012).

For data set [1], the target named is T1, UDP-glucuronosyltransferase 1A7 (Homo sapiens, UniProt Q9HAW7).
T1 sequence (Q9HAW7 whole entry): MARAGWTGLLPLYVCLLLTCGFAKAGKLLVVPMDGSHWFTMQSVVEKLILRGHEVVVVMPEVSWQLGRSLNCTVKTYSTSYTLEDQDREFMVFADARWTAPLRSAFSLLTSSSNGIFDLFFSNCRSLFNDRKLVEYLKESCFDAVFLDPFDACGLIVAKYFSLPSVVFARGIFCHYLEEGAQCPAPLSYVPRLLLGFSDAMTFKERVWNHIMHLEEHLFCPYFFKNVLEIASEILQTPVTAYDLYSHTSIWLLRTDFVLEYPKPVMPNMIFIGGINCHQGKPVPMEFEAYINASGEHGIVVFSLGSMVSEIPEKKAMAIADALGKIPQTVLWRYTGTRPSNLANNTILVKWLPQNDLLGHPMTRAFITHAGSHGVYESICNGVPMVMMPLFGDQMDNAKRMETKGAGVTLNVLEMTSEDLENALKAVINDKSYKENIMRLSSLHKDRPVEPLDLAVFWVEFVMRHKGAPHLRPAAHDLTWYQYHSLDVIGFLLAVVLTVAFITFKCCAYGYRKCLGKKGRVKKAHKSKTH
The data set can be described thus: Activity of human recombinant UGT1A7 expressed in baculovirus-infected Sf9 cells assessed as glucuronidation activity per mg of protein at 100 to 200 uM after 60 mins in presence of 3 mM UDP-GlcUA. It is filed as ADME. The conditions noted are these: sf9, 1 h. In a few lines:
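Screening: 5 μg recombinant UGT protein (His-tag levels normalized) in Tris-HCl pH 7.4, 5 mM MgCl2, 5 mM saccharolactone, 2% DMSO to permeabilize membranes. Substrate at 100 or 200 μM, added in water. Started with 3 mM UDP-GlcUA, 60 min at 37°C, stopped with ethanol, then centrifuged. Glucuronide quantified by reversed-phase C18 HPLC against the substrate response; triplicates.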

In data set [2] the test system is Liver microsome. The data set can be described thus: Drug metabolism in human liver microsomes assessed as glucuronidation per mg of protein after 60 mins by Michaelis-Menten equation in presence of 3 mM UDP-GlcUA. It is filed as ADME. The following applies: 1 h. In a few lines:
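Recombinant UGT membrane protein (5 μg; His-tagged UGT1A levels normalized by anti-His Western blot) or single-donor microsomes (20 μg) incubated with substrate 5–1000 μM and 3 mM UDP-GlcUA in […] pH 7.4, 5 mM MgCl2, 5 mM saccharolactone, 2% DMSO, 60 min, 37°C. Ethanol stop, centrifuged, HPLC-UV. Initial velocities fitted to Michaelis-Menten, Hill or substrate-inhibition models; three determinations.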

The nature of data set [3]: Drug metabolism in human intestinal microsomes assessed as metabolite formation treated with C-1311 for 60 mins by ESI-MS/UV-vis spectroscopy in presence of 3 mM UDP-GlcUA. It is filed as ADME, Intestine, Microsome. The following applies: 1 h. In a few lines: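 Protein (5 μg UGT1A10 or microsomal) incubated with 0.2 mM substrate and 3 mM UDP-GlcUA, 60 min. HPLC on C18 at 25°C with a 15–80% methanol gradient in 0.05 M ammonium formate pH 3.4 at 1 ml/min. ESI positive-ion MS and UV/Vis spectra taken from the peaks. Glucuronide confirmed by 60 min further treatment with 1000 U E. coli β-glucuronidase.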

In data set [4] the target is T2, UDP-glucuronosyltransferase 1A9 (Homo sapiens, UniProt O60656).
T2 sequence (O60656 whole entry): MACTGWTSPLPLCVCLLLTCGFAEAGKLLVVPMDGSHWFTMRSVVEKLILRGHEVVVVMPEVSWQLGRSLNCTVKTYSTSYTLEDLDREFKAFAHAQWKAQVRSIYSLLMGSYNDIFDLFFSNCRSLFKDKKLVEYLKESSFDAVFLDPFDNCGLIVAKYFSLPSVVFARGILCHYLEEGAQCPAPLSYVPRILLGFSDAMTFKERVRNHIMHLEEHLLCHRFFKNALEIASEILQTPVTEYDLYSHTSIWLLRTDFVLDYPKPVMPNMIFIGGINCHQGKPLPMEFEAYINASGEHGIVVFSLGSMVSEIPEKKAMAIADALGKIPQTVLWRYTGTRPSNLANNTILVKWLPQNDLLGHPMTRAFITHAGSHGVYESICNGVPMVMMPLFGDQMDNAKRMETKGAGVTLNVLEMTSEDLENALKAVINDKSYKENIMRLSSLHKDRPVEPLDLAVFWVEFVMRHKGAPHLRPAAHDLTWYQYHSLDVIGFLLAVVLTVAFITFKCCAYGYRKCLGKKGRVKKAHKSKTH
The data set can be described thus: Drug metabolism assessed as human recombinant UGT1A9-mediated compound formation treated with C-1311 for 60 mins by ESI-MS/UV-vis spectroscopy in presence of 3 mM UDP-GlcUA. The following applies: recombinant enzyme, 1 h. Format: ADME.

Data set [5] concerns the target T3, UDP-glucuronosyltransferase 1A1 (Homo sapiens, UniProt P22309).
T3 sequence (P22309 whole entry): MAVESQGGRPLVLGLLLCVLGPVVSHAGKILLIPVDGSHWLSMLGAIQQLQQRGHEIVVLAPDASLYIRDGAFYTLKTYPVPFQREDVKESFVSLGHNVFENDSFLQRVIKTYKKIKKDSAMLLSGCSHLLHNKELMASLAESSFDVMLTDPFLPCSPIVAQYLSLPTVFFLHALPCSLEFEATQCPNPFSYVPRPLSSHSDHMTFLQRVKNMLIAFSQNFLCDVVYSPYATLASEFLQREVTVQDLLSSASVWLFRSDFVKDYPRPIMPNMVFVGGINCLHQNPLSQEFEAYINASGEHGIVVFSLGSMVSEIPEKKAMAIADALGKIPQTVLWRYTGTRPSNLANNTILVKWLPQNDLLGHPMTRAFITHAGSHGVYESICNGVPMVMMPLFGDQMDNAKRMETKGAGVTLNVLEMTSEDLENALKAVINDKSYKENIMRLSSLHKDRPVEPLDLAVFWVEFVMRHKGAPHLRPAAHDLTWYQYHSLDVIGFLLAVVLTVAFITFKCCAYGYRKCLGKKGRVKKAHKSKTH
The data set can be described thus: Drug metabolism assessed as human recombinant UGT1A1-mediated compound formation treated with C-1311 for 60 mins by ESI-MS/UV-vis spectroscopy in presence of 3 mM UDP-GlcUA. The following applies: recombinant enzyme, 1 h. It is filed as ADME.

Data set [6] relates to Liver microsome. The data set can be described thus: Drug metabolism in human liver microsomes assessed as metabolite formation treated with C-1305 for 60 mins by ESI-MS/UV-vis spectroscopy in presence of 3 mM UDP-GlcUA. Format: ADME. The following applies: 1 h. The procedure, abridged:
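Recombinant human UGT1A1 or UGT1A9 (5 μg protein), or single-donor human liver or intestinal microsomes (20 μg), incubated in Tris-HCl pH 7.4 with 5 mM MgCl2, 5 mM saccharolactone, 2% DMSO and 100 or 200 μM substrate. Started with UDP-GlcUA, 60 min at 37°C, in triplicate. Product identified by HPLC with positive-ion ESI-MS and UV/Vis spectra, and confirmed by β-glucuronidase hydrolysis.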

As usually defined, the Vmax is the top rate of the reaction or transport when substrate is in excess.

Consider `CCN(CC)CCNc1ccc2ncn3c4ccc(O)cc4c(=O)c1c23` [C-1311], for which the Drug metabolism was 0.2 nmol/min/mg in data set [1], “metabolite_detected” in data set [3], “metabolite_detected” in data set [4] and “metabolite_detected” in data set [5]. The Vmax in the data set on Liver microsome [2] was found to be 0.156 nmol/min/mg.

In the case of `CN(C)CCCNc1ccc2nnn3c4ccc(O)cc4c(=O)c1c23`, the Drug metabolism in data set [1] is 0.2 nmol/min/mg; in the data set with Liver microsome [6] it was “metabolite_detected”. In addition, in the data set with Liver microsome [2], the maximum rate (Vmax) came out at 0.386 nmol/min/mg.
